# Legend:
# [1] = Drug distribution in western atherogenic diet fed ApoE-/- mouse brain at […], iv administered as bolus injection measured for 30 mins by gamma counter analysis; assay type: ADME, organism-based; settings: in vivo, 0.5 h
# Procedure, shortened: (§1)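 Diet-fed male ApoE-/- mice (39 ± 5 g, n = 4-6) under 2% isoflurane received radiotracer (~7.5 MBq, 100-200 µL) IV by tail-vein bolus over 30 s. After 30 min, blood was taken by cardiac puncture, then PBS/formalin perfusion and organ dissection. Uptake is decay-corrected %ID normalized to tissue mass (%ID/g).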
# [2] = Drug distribution in western atherogenic diet fed ApoE-/- mouse kidney at […], iv administered as bolus injection measured for 60 mins by PET analysis; assay type: ADME, organism-based; settings: in vivo, 1 h
# Procedure, shortened: (§2)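 A 10 min transmission scan preceded tail-vein IV bolus of radiotracer (~7.5 MBq, over 30 s) in diet-fed ApoE-/- mice. Dynamic whole-body PET ran for 60 min (4×15 s, 4×1 min, 11×5 min frames), corrected for attenuation and scatter, 3D-OSEM/MAP reconstruction. Volumetric organ ROIs gave %ID·cc⁻¹ time-activity curves; n = 2 per group.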
# [3] = Drug excretion in western atherogenic diet fed ApoE-/- mouse urine at […], iv administered as bolus injection measured for 60 mins by PET analysis; assay type: ADME, organism-based; settings: in vivo, 1 h; procedure, shortened: as §2
# [4] = Octanol/PBS distribution coefficient, logD of compound at pH 7.4 incubated for 10 mins under shaking condition by gamma counter analysis; assay type: physicochemical
# Procedure, shortened: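 Radiotracer partitioning between 1-octanol and 1× PBS at pH 7.4. Mean ± standard error of two independent experiments, each in quadruplicate.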
# [5] = (§3) Drug distribution in western atherogenic diet fed ApoE-/- mouse aortic plaques assessed as reduction in radioactivity at […], iv administered as bolus injection pretreated with N-(2-(4-(N-benzyl-N-(2-(hydroxycarbamoyl)-4,6-dimethylphenyl)sulfamoyl)phenoxy)ethyl)benzofuran-2-carboxamide for 15 mins followed by tracer addition and measured after 30 mins by Oil Red O staining based autoradiography relative to control; assay type: ADME, organism-based, Aorta; parameters: scale not given: the % may be the effect or the level left; settings: in vivo, 0.5 h
# Procedure, shortened: (§4)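 Male ApoE-/- mice were fed a western atherogenic diet from 8 weeks of age for 13-16 weeks. Radiotracer (~7.5 MBq) was given IV by tail-vein bolus over 30 s. Blocking: unlabelled tracer analogue (2.5 mg/kg; DMA/propylene glycol/PEG400/water) or WAY170523 (7.5 mg/kg; DMSO/PEG400/water), both IV 15 min before. At 30 min, perfused aortae were exposed to a phosphor screen for 10 half-lives (%ID·mm⁻²), with ORO staining.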
# [6] = Drug distribution in western atherogenic diet fed ApoE-/- mouse fat tissue at […], iv administered as bolus injection measured for 30 mins by gamma counter analysis; assay type: ADME, organism-based, Adipose tissue; settings: in vivo, 0.5 h; procedure, shortened: as §1
# [7] = Stability of compound in 10% EtOH/saline assessed as compound degradation measured upto 75 mins by analytical radio-HPLC analysis; assay type: physicochemical; settings: buffer, 1.25 h
# Procedure, shortened: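 Radiotracer formulated in 10% EtOH/0.9% saline was held at room temperature up to 75 min. Samples were analysed by analytical radio-HPLC (C18, 0.1 M ammonium formate/ACN gradient, 1 mL·min⁻¹).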
# [8] = Drug distribution in western atherogenic diet fed ApoE-/- mouse aortic plaques at […], iv administered as bolus injection measured for 30 mins by Oil Red O staining based autoradiography; assay type: ADME, organism-based, Aorta; settings: in vivo, 0.5 h; procedure, shortened: as §4
# [9] = Drug distribution in western atherogenic diet fed ApoE-/- mouse aortic plaques at […], iv administered as bolus injection pretreated with 6-fluoro-N-(4-fluoro-3-methylphenyl)methyl)-5-(2-fluoroethoxy)-4-oxo-3,4-dihydroquinazoline-2-carboxamide for 15 mins followed by tracer addition and measured after 30 mins by Oil Red O staining based autoradiography; assay type: ADME, organism-based, Aorta; settings: in vivo, 0.5 h; procedure, shortened: as §4
# [10] = Stability in western atherogenic diet fed ApoE-/- mouse plasma assessed as intact compound level at ~75 MBq, iv administered as bolus injection pretreated with 6-fluoro-N-(4-fluoro-3-methylphenyl)methyl)-5-(2-fluoroethoxy)-4-oxo-3,4-dihydroquinazoline-2-carboxamide followed by tracer addition and measured after 30 mins by gamma counter analysis; assay type: ADME, organism-based; settings: read-out: Stability
# Procedure, shortened: (§5)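 Blood was drawn by cardiac puncture into K₂EDTA tubes 30 min after IV radiotracer in diet-fed ApoE-/- mice. Optional IV pretreatment 15 min before: unlabelled analogue 2.5 mg/kg or WAY170523 7.5 mg/kg. Pooled protein-free plasma was spiked with standard and run on radio-HPLC (C18, ammonium formate/ACN). Fractions were collected each minute and gamma-counted to give the parent fraction.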
# [11] = Drug distribution in western atherogenic diet fed ApoE-/- mouse bone at […], iv administered as bolus injection measured for 30 mins by gamma counter analysis; assay type: ADME, organism-based, Bone element; settings: in vivo, 0.5 h; procedure, shortened: as §1
# [12] = Drug distribution in western atherogenic diet fed ApoE-/- mouse muscle tissue at […], iv administered as bolus injection measured for 30 mins by gamma counter analysis; assay type: ADME, organism-based; settings: in vivo, 0.5 h; procedure, shortened: as §1
# [13] = Drug distribution in western atherogenic diet fed ApoE-/- mouse myocardium assessed as compound remaining at […], iv administered as bolus injection measured for 30 mins by gamma counter analysis; assay type: ADME, organism-based; settings: in vivo, 0.5 h; procedure, shortened: as §1
# [14] = Drug distribution in western atherogenic diet fed ApoE-/- mouse liver at […], iv administered as bolus injection measured for 60 mins by PET analysis; assay type: ADME, organism-based; settings: in vivo, 1 h; procedure, shortened: as §2
# [15] = Drug distribution in western atherogenic diet fed ApoE-/- mouse spleen at […], iv administered as bolus injection measured for 30 mins by gamma counter analysis; assay type: ADME, organism-based; settings: in vivo, 0.5 h; procedure, shortened: as §1
# [16] = Drug distribution in western atherogenic diet fed ApoE-/- mouse lung at […], iv administered as bolus injection measured for 30 mins by gamma counter analysis; assay type: ADME, organism-based; settings: in vivo, 0.5 h; procedure, shortened: as §1
# [17] = Stability in western atherogenic diet fed ApoE-/- mouse plasma assessed as intact compound level at ~75 MBq, iv administered as bolus injection pretreated with N-(2-(4-(N-benzyl-N-(2-(hydroxycarbamoyl)-4,6-dimethylphenyl)sulfamoyl)phenoxy)ethyl)benzofuran-2-carboxamide followed by tracer addition and measured after 30 mins by gamma counter analysis; assay type: ADME, organism-based; settings: read-out: Stability; procedure, shortened: as §5
# [18] = Drug distribution in western atherogenic diet fed ApoE-/- mouse pancreas at […], iv administered as bolus injection measured for 30 mins by gamma counter analysis; assay type: ADME, organism-based; settings: in vivo, 0.5 h; procedure, shortened: as §1
# [19] = Drug distribution in western atherogenic diet fed ApoE-/- mouse myocardium assessed as myocardial retention at […], iv administered as bolus injection measured for 60 mins by PET analysis; assay type: ADME, organism-based; settings: in vivo, 1 h; procedure, shortened: as §2
# [20] = Drug distribution in western atherogenic diet fed ApoE-/- mouse liver at […], iv administered as bolus injection measured for 30 mins by gamma counter analysis; assay type: ADME, organism-based; settings: in vivo, 0.5 h; procedure, shortened: as §1
# [21] = Drug distribution in western atherogenic diet fed ApoE-/- mouse stomach at […], iv administered as bolus injection measured for 30 mins by gamma counter analysis; assay type: ADME, organism-based; settings: in vivo, 0.5 h; procedure, shortened: as §1
# [22] = Tmax in western atherogenic diet fed ApoE-/- mouse blood at […], iv administered as bolus injection measured for 60 mins by PET analysis; assay type: ADME, organism-based; settings: in vivo, 1 h; procedure, shortened: as §2
# [23] = as §3, with “6-fluoro-N-(4-fluoro-3-methylphenyl)methyl)-5-(2-fluoroethoxy)-4-oxo-3,4-dihydroquinazoline-2-carboxamide” for “N-(2-(4-(N-benzyl-N-(2-(hydroxycarbamoyl)-4,6-dimethylphenyl)sulfamoyl)phenoxy)ethyl)benzofuran-2-carboxamide”; assay type: ADME, organism-based, Aorta; parameters: scale not given: the % may be the effect or the level left; settings: in vivo, 0.5 h; procedure, shortened: as §4
# [24] = Stability in western atherogenic diet fed ApoE-/- mouse plasma assessed as intact compound level at ~75 MBq, iv administered as bolus injection and measured after 30 mins by gamma counter analysis; assay type: ADME, organism-based; settings: read-out: Stability; procedure, shortened: as §5
# [25] = Drug distribution in western atherogenic diet fed ApoE-/- mouse aortic plaques at […], iv administered as bolus injection pretreated with N-(2-(4-(N-benzyl-N-(2-(hydroxycarbamoyl)-4,6-dimethylphenyl)sulfamoyl)phenoxy)ethyl)benzofuran-2-carboxamide for 15 mins followed by tracer addition and measured after 30 mins by Oil Red O staining based autoradiography; assay type: ADME, organism-based, Aorta; settings: in vivo, 0.5 h; procedure, shortened: as §4
# [26] = Drug distribution in western atherogenic diet fed ApoE-/- mouse blood assessed as compound remaining at […], iv administered as bolus injection measured for 30 mins by gamma counter analysis; assay type: ADME, organism-based; settings: in vivo, 0.5 h; procedure, shortened: as §1
# [27] = Drug distribution in western atherogenic diet fed ApoE-/- mouse blood assessed as compound remaining at 14 to 16 MBq, iv administered as bolus injection measured for 150 mins by gamma counter analysis; assay type: ADME, organism-based; settings: in vivo, 2.5 h, dose 14-16 MBq
structure (smiles),measurement,setting,value
Cc1cc(CNC(=O)c2nc3ccc(F)c(OCC[18F])c3c(=O)[nH]2)ccc1F,Drug uptake,[1],~ 2 % ID/g
same,Drug uptake,[2],4.42 %ID/cc
same,Drug excretion,[3],Active
same,logD at 10 min,[4],3.09
same,Activity,[5],36%
same,Drug uptake,[6],~ 2 % ID/g
same,Stability,[7],Stable
same,Drug uptake,[8],270 %ID.m^-2
same,Drug uptake,[9],208.2 %ID.m^-2
same,remaining at 0.5 h,[10],78%
same,Drug uptake,[11],~ 2 % ID/g
same,Drug uptake,[12],~ 2 % ID/g
same,Drug uptake,[13],~ 1 % ID/g
same,Drug uptake,[14],6.43 %ID/cc
same,Drug uptake,[15],~ 2 % ID/g
same,Drug uptake,[16],~ 2 % ID/g
same,remaining at 0.5 h,[17],87%
same,Drug uptake,[18],2.14 % ID/g
same,Drug uptake,[19],< 0.5 %ID/cc
same,Drug uptake,[20],3.32 % ID/g
same,Drug uptake,[21],~ 2 % ID/g
same,Tmax,[22],37.5 s
same,Activity,[23],23%
same,remaining at 0.5 h,[24],78%
same,Drug uptake,[25],173.4 %ID.m^-2
same,Drug uptake,[26],3.28 % ID/g
same,Drug uptake,[27],Active
